Experimental data published in ChEMBL document CHEMBL4261600 (Eur J Med Chem, 2018).
Active and inactive are the calls of the source.

How the values were obtained:
[1] = target: cAMP-dependent protein kinase catalytic subunit PRKX (Homo sapiens) (UniProt P51817); assay: Binding affinity to wild-type human partial length PRKX (M1 to F358 residues) expressed in bacterial expression system assessed as remaining unbound target protein level at 1000 nM by Kinomescan method relative to control
[2] = target: MAP kinase-activated protein kinase 5 (Homo sapiens) (UniProt Q8IW41); assay: Binding affinity to wild-type human partial length MAPKAPK5 (M1 to D322 residues) expressed in mammalian expression system assessed as remaining unbound target protein level at 1000 nM by Kinomescan method relative to control
Outline: (§1)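 KINOMEscan binding panel of 468 kinases/mutants. Inhibitor was tested at a single concentration of 1 μM. Binding is reported as percent of control, defined relative to a DMSO control.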

[3] = target: Serine/threonine-protein kinase SIK2 (Homo sapiens) (UniProt Q9H0K1); assay: Binding affinity to wild-type human full length SIK2 (M1 to N926 residues) expressed in bacterial expression system assessed as remaining unbound target protein level at 1000 nM by Kinomescan method relative to control
Outline: (§2)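 Profiled in a KINOMEscan binding panel with the inhibitor at a single concentration of 1 μM. Binding to each kinase was read out as percent of control, relative to a DMSO control. Strong binders were defined as those with a percent control value below 1.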

HL-60 = assay: Induction of apoptosis in human HL60 cells assessed as decrease in XIAP level up to 3 uM after 2 hrs by immunoblotting analysis; format: functional, cell-based
[4] = target: Serine/threonine-protein kinase SBK1 (Homo sapiens) (UniProt Q52WX2); assay: Binding affinity to wild-type human partial length SBK1 (P23 to P348 residues) expressed in mammalian expression system assessed as remaining unbound target protein level at 1000 nM by Kinomescan method relative to control
[5] = target: Serine/threonine-protein kinase Chk2 (Homo sapiens) (UniProt O96017); assay: Binding affinity to wild-type human partial length CHEK2 (S253 to E574 residues) expressed in bacterial expression system assessed as remaining unbound target protein level at 1000 nM by Kinomescan method relative to control
[6] = target: Leucine-rich repeat serine/threonine-protein kinase 2 (Homo sapiens) (UniProt Q5S007); assay: Binding affinity to wild-type human partial length LRRK2 (H970 to E2527 residues) expressed in mammalian expression system assessed as remaining unbound target protein level at 1000 nM by Kinomescan method relative to control
Leucine-rich repeat serine/threonine-protein kinase 2 (Homo sapiens), sequence (Q5S007 whole entry, the tested form may be a part): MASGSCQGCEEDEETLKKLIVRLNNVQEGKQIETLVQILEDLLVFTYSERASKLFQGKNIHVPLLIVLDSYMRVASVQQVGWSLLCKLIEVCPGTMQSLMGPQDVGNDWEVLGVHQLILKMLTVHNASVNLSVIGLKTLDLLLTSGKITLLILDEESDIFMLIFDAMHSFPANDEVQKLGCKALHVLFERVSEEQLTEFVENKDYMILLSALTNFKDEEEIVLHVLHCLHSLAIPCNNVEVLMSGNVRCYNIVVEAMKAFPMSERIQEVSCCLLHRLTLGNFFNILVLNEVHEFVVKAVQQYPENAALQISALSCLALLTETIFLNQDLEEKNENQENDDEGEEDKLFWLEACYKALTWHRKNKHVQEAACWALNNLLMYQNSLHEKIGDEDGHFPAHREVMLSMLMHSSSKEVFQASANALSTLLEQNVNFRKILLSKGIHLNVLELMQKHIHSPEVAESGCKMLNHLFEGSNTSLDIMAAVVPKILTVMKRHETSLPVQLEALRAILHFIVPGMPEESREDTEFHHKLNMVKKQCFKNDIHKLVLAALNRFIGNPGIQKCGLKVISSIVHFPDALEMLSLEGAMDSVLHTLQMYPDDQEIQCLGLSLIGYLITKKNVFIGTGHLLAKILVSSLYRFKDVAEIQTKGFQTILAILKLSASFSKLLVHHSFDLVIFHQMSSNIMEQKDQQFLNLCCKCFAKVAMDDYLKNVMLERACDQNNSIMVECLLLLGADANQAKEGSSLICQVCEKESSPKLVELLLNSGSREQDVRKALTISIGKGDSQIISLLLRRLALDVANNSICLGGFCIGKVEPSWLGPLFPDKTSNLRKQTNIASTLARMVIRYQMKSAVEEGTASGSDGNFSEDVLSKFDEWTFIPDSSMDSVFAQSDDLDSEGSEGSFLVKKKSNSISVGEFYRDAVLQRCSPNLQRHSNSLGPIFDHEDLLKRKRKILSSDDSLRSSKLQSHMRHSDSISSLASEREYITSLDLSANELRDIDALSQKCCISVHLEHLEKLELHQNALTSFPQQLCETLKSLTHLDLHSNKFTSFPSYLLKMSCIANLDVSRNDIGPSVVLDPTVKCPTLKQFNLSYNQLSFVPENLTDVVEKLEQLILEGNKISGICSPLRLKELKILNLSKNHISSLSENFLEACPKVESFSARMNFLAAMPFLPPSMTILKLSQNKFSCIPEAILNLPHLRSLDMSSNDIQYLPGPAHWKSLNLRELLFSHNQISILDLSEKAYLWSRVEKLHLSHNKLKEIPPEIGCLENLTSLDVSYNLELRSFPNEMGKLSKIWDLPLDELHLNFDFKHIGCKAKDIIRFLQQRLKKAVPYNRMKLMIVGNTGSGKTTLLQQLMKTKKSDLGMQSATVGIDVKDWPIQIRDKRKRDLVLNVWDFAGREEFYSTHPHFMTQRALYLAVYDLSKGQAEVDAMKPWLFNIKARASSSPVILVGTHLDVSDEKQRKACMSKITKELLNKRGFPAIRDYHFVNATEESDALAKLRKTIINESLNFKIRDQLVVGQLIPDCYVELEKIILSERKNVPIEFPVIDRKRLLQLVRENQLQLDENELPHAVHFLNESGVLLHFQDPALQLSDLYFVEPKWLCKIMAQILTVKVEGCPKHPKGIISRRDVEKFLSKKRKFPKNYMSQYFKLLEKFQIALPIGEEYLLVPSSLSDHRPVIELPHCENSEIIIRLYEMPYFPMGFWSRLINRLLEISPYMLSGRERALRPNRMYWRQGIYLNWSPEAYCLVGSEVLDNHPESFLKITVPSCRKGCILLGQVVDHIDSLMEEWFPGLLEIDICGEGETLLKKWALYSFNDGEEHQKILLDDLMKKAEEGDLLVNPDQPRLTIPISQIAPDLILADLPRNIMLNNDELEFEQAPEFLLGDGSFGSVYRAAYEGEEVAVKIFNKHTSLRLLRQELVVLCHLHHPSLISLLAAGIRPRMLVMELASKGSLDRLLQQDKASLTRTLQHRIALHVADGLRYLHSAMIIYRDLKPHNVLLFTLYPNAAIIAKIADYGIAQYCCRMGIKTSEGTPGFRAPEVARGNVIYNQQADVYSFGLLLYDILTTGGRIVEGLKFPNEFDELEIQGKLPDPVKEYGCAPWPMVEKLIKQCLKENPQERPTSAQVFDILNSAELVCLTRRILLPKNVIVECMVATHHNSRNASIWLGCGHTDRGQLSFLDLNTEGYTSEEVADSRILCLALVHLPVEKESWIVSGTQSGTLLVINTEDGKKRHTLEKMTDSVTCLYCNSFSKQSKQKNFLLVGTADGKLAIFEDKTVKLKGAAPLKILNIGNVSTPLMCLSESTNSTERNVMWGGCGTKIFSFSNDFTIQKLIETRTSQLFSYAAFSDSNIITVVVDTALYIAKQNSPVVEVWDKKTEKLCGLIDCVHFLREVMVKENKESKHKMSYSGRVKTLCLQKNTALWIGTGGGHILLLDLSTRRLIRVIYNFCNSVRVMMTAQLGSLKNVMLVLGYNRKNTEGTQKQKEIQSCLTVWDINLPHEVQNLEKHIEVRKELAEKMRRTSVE

[7] = target: Tyrosine-protein kinase receptor Tie-1 (Homo sapiens) (UniProt P35590); assay: Binding affinity to wild-type human partial length TIE1 (T819 to A1138 residues) expressed in bacterial expression system assessed as remaining unbound target protein level at 1000 nM by Kinomescan method relative to control
[8] = target: Tyrosine-protein kinase Fyn (Homo sapiens) (UniProt P06241); assay: Binding affinity to wild-type human partial length FYN (T243 to L534 residues) expressed in bacterial expression system assessed as remaining unbound target protein level at 1000 nM by Kinomescan method relative to control
Homo sapiens [9] = species: Homo sapiens; assay: Selectivity ratio of IC50 for recombinant full length His-tagged human CDK2/CyclinA to IC50 for recombinant full length His-tagged human CDK9/CyclinT1
[10] = target: Serine/threonine-protein kinase ICK (Homo sapiens) (UniProt Q9UPZ9); assay: Binding affinity to wild-type human partial length ICK (M1 to P314 residues) expressed in mammalian expression system assessed as remaining unbound target protein level at 1000 nM by Kinomescan method relative to control; outline: as §1
[11] = target: Ribosomal protein S6 kinase alpha-2 (Homo sapiens) (UniProt Q15349); assay: Binding affinity to wild-type human partial length C-terminal RSK3 kinase domain 2 (V403 to K700 residues) expressed in bacterial expression system assessed as remaining unbound target protein level at 1000 nM by Kinomescan method relative to control; outline: as §2
Ribosomal protein S6 kinase alpha-2 (Homo sapiens), sequence (Q15349 whole entry, the tested form may be a part): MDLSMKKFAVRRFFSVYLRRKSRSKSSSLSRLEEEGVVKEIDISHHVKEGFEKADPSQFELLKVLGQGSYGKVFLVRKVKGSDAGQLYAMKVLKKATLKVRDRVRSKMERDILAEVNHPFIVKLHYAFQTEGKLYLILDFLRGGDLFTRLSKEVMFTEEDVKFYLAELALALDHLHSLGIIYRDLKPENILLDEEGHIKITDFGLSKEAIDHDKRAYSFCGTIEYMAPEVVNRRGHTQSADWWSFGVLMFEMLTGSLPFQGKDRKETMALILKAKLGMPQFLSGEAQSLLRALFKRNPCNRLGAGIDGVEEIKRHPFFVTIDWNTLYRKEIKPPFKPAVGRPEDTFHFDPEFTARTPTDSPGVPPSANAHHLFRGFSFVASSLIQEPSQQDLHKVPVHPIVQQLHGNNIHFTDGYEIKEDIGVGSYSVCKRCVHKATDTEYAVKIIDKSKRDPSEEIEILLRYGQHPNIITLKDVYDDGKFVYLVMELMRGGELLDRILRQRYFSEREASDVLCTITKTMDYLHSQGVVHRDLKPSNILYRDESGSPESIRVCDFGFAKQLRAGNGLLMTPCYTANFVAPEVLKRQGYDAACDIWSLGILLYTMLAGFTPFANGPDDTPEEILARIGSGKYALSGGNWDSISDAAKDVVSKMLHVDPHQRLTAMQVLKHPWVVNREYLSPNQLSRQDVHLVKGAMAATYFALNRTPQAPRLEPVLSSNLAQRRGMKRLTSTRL

[12] = target: 5'-AMP-activated protein kinase catalytic subunit alpha-2 (Homo sapiens) (UniProt P54646); assay: Binding affinity to wild-type human partial length AMPK alpha2 (M1 to E306 residues) expressed in bacterial expression system assessed as remaining unbound target protein level at 1000 nM by Kinomescan method relative to control; outline: as §2
Homo sapiens [13] = species: Homo sapiens; assay: Selectivity ratio of IC50 for recombinant GST-tagged human full length CDK14/cyclin Y (2 to end residues) to IC50 for recombinant full length His-tagged human CDK9/CyclinT1
[14] = Cmax in Sprague-Dawley rat at 20 mg/kg, po by LC-MS/MS analysis; format: ADME, organism-based; parameters: dose 20 mg/kg, route oral; settings: in vivo
[15] = target: MAP kinase-activated protein kinase 2 (Homo sapiens) (UniProt P49137); assay: Binding affinity to wild-type human partial length MAPKAPK2 (V48 to D345 residues) expressed in bacterial expression system assessed as remaining unbound target protein level at 1000 nM by Kinomescan method relative to control; outline: as §1
[16] = target: Cyclin-dependent kinase 16 (Homo sapiens) (UniProt Q00536); assay: Binding affinity to wild-type human partial length PCTK1 (G160 to A474 residues) expressed in mammalian expression system assessed as remaining unbound target protein level at 1000 nM by Kinomescan method relative to control; outline: as §1
Cyclin-dependent kinase 16 (Homo sapiens), sequence (Q00536 whole entry, the tested form may be a part): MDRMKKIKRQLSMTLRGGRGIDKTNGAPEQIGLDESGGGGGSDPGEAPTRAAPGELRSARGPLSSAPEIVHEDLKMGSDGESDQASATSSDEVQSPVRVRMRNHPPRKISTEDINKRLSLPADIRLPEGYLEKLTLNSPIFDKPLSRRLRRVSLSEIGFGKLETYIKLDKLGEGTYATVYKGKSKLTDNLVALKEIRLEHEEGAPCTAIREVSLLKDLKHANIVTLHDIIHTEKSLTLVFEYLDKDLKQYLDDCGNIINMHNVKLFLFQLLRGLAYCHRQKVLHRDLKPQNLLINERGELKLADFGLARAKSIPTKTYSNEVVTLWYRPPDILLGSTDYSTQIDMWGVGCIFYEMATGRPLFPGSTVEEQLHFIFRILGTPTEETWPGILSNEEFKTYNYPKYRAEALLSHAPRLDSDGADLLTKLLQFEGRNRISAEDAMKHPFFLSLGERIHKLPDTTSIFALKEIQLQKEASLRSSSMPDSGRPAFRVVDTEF

[17] = target: cGMP-dependent protein kinase 1 (Homo sapiens) (UniProt Q13976); assay: Binding affinity to wild-type human partial length PRKG1 (L339 to F686 residues) expressed in bacterial expression system assessed as remaining unbound target protein level at 1000 nM by Kinomescan method relative to control
[18] = target: Serine/threonine-protein kinase RIO2 (Homo sapiens) (UniProt Q9BVS4); assay: Binding affinity to wild-type human partial length RIOK2 (M1 to D313 residues) expressed in mammalian expression system assessed as remaining unbound target protein level at 1000 nM by Kinomescan method relative to control
[19] = target: Mitogen-activated protein kinase 10 (Homo sapiens) (UniProt P53779); assay: Binding affinity to wild-type human partial length JNK3 (V28 to Q422 residues) expressed in mammalian expression system assessed as remaining unbound target protein level at 1000 nM by Kinomescan method relative to control; outline: as §1
[20] = target: Protein kinase C delta type (Homo sapiens) (UniProt Q05655); assay: Binding affinity to wild-type human partial length PRKCD (Q328 to D676 residues) expressed in bacterial expression system assessed as remaining unbound target protein level at 1000 nM by Kinomescan method relative to control
Protein kinase C delta type (Homo sapiens), sequence (Q05655 whole entry, looked up, the tested form may be a part): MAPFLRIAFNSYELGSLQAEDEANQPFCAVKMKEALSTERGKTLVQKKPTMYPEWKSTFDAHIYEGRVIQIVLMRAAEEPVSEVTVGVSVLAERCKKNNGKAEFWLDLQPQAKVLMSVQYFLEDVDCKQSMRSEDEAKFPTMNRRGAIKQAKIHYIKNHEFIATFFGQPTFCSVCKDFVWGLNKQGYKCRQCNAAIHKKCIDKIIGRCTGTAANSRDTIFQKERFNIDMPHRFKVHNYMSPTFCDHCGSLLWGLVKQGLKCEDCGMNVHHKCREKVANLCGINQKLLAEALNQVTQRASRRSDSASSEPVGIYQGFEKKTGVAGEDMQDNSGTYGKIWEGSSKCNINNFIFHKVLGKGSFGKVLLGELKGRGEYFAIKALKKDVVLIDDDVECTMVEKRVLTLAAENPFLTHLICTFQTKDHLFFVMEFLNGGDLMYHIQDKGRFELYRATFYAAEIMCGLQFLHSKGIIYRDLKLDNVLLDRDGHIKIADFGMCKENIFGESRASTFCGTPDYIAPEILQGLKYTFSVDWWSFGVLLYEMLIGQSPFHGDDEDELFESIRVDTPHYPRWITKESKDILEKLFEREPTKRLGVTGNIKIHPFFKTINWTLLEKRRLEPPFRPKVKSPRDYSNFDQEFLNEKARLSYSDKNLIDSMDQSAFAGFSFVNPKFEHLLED

[21] = target: Ephrin type-B receptor 1 (Homo sapiens) (UniProt P54762); assay: Binding affinity to wild-type human partial length EPHB1 (P589 to T911 residues) expressed in bacterial expression system assessed as remaining unbound target protein level at 1000 nM by Kinomescan method relative to control
[22] = target: Non-receptor tyrosine-protein kinase TYK2 (Homo sapiens) (UniProt P29597); assay: Binding affinity to wild-type human partial length TYK2 JH1 catalytic domain (V877 to C1187 residues) expressed in mammalian expression system assessed as remaining unbound target protein level at 1000 nM by Kinomescan method relative to control

cAMP-dependent protein kinase catalytic subunit PRKX (Homo sapiens), sequence (P51817 whole entry, the tested form may be a part): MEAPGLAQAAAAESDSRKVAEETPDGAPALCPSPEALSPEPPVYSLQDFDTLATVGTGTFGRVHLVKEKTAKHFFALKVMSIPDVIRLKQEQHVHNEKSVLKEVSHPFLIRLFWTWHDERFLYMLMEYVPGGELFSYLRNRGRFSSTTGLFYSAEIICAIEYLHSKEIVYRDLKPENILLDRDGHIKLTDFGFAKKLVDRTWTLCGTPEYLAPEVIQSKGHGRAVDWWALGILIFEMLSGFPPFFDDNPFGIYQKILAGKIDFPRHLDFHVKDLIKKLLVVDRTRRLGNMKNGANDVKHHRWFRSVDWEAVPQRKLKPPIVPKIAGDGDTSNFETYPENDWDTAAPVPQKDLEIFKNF

## COCCN[C@H]1CC[C@H](Nc2cc(-c3csc(NCC4(C#N)CCOCC4)n3)c(Cl)cn2)CC1
[1]
  Activity: 91%
[2]
  Activity: 93%
[3]
  Activity: 100%
HL-60
  Activity: inactive
[4]
  Activity: 75%
[5]
  Activity: 90%
[6]
  Activity: 100%
[7]
  Activity: 80%
[8]
  Activity: 83%
Homo sapiens [9]
  Ratio IC50: > 1000
[10]
  Activity: 40%
[11]
  Activity: 92%
[12]
  Activity: 100%
Homo sapiens [13]
  Ratio IC50: > 1000
[14]
  Cmax: 329 ng/mL
[15]
  Activity: 99%
[16]
  Activity: 46%
[17]
  Activity: 100%
[18]
  Activity: 80%
[19]
  Activity: 7.1%
[20]
  Activity: 91%
[21]
  Activity: 88%
[22]
  Activity: 90%
